ChEMBL document CHEMBL2331189, “Synthesis of tacrine-lophine hybrids via one-pot four component reaction and biological evaluation as acetyl- and butyrylcholinesterase inhibitors” (Eur J Med Chem, 2013)

What was measured:
Cholinesterase = Cholinesterase (Homo sapiens, UniProt P06276); test: Inhibition of BuChE in human plasma using butyrylthiocholine iodide as substrate by Ellman's colorimetric method
Procedure, shortened: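 The BuChE source is plasma from 5 healthy human volunteers (24–60 years, both sexes), centrifuged at 1000× g for 15 min at room temperature and stored at −20 °C. In 20 mM phosphate buffer pH 7.4, plasma was incubated 150 s with 0.8 mM butyrylthiocholine iodide and DTNB. Absorbance of the yellow anion was read at 415 nm. Protein was determined by Peterson-modified Lowry against BSA.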

Acetylcholinesterase = target: T1, Acetylcholinesterase (Rattus norvegicus, UniProt P37136); test: Inhibition of AChE in Wistar rat brain cortex using acetylthiocholine iodide as substrate by Ellman's colorimetric method
T1 sequence (P37136 whole entry): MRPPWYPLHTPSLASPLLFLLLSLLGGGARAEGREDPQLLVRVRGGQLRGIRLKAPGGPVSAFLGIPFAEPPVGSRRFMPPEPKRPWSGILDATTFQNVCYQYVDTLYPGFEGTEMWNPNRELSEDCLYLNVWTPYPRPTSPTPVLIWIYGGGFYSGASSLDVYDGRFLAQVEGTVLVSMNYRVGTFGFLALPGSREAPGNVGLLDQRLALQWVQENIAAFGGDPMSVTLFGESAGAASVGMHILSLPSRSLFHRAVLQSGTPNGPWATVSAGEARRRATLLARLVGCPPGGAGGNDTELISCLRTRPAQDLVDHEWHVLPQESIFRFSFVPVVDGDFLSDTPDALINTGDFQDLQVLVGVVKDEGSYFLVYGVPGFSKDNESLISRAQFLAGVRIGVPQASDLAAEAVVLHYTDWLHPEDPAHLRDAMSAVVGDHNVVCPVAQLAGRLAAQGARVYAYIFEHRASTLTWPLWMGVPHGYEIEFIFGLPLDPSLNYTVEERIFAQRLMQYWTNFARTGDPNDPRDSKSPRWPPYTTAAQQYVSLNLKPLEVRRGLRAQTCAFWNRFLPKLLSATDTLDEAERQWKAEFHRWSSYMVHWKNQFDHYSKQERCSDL
Procedure, shortened: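 Enzyme source is the cortex of adult male Wistar rats (2–3 months), dissected on ice and homogenized in cold 10 mM Tris-HCl pH 7.2 with 160 mM sucrose. The 10,000× g supernatant (10 min, 4 °C) was stored at −20 °C. The sample in 20 mM phosphate pH 7.4 was incubated 150 s with 0.8 mM acetylthiocholine iodide plus DTNB.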

[1] = Ratio of IC50 for BuChE in human plasma to IC50 for AChE in Wistar rat brain cortex; assay type: cell-free

Cholinesterase, sequence (P06276 whole entry): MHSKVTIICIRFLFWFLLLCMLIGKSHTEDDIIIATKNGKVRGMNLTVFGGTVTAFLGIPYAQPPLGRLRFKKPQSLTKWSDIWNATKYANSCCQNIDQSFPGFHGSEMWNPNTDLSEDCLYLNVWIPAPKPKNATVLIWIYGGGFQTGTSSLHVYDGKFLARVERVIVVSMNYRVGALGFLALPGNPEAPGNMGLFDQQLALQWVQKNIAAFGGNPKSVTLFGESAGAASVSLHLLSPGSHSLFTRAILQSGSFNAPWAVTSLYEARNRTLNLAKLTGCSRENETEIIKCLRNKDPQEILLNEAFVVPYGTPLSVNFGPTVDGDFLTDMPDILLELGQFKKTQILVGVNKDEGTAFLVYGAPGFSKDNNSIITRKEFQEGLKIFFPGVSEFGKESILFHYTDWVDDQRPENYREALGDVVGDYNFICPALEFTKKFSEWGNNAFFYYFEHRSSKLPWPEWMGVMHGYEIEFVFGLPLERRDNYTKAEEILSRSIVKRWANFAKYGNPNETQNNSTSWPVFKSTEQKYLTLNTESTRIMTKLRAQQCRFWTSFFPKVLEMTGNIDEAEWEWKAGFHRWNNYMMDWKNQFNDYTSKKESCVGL

In the case of N#Cc1ccc(-c2nc(-c3ccccc3)c(-c3ccccc3)n2CCCCCCCNc2c3c(nc4ccccc24)CCCC3)cc1, the IC50 (Cholinesterase; read-out: IC50) is reported as 0.0071 µM and the IC50 (Acetylcholinesterase) is reported as “Not Active”.

Compound Fc1ccc(-c2nc(-c3ccccc3)c(-c3ccccc3)n2CCCCCCCCNc2c3c(nc4ccccc24)CCCC3)cc1 has a Ratio IC50 [1] of 2.2, an IC50 (Cholinesterase; read-out: IC50) of 0.0573 µM and an IC50 (Acetylcholinesterase; read-out: IC50) of 0.0258 µM.

Compound c1ccc2c(NCCCCCCCNc3c4c(nc5ccccc35)CCCC4)c3c(nc2c1)CCCC3 has an IC50 (Cholinesterase; read-out: IC50) of 0.00903 µM.

Work on O=[N+]([O-])c1ccc(-c2nc(-c3ccccc3)c(-c3ccccc3)n2CCCCCCCNc2c3c(nc4ccccc24)CCCC3)cc1 yielded a Ratio IC50 [1] of 1, an IC50 (Cholinesterase; read-out: IC50) of 0.0769 µM and an IC50 (Acetylcholinesterase; read-out: IC50) of 0.0721 µM.

In the case of Clc1ccc(-c2nc(-c3ccccc3)c(-c3ccccc3)n2CCCCCCNc2c3c(nc4ccccc24)CCCC3)cc1, the IC50 (Cholinesterase; read-out: IC50) is reported as 0.0293 µM and the IC50 (Acetylcholinesterase) is reported as “Not Active”.

Work on COc1ccc(-c2nc(-c3ccccc3)c(-c3ccccc3)n2CCCCCCCNc2c3c(nc4ccccc24)CCCC3)cc1 yielded a Ratio IC50 [1] of 0.9, an IC50 (Cholinesterase; read-out: IC50) of 0.0617 µM and an IC50 (Acetylcholinesterase; read-out: IC50) of 0.0687 µM.

In the case of c1ccc(-c2nc(-c3ccccc3)n(CCCCCCCNc3c4c(nc5ccccc35)CCCC4)c2-c2ccccc2)cc1, the Ratio IC50 [1] is reported as 1.1, the IC50 (Cholinesterase; read-out: IC50) is reported as 0.0924 µM and the IC50 (Acetylcholinesterase; read-out: IC50) is reported as 0.0807 µM.

For c1ccc(-c2nc(-c3ccccc3)n(CCCCCCCCCn3c(-c4ccccc4)nc(-c4ccccc4)c3-c3ccccc3)c2-c2ccccc2)cc1, the IC50 (Cholinesterase) was “Not Active” and the IC50 (Acetylcholinesterase) was “Not Active”.

With O=[N+]([O-])c1ccc(-c2nc(-c3ccccc3)c(-c3ccccc3)n2CCCCCCNc2c3c(nc4ccccc24)CCCC3)cc1 the IC50 (Cholinesterase; read-out: IC50) was 0.0124 µM and the IC50 (Acetylcholinesterase) was “Not Active”.

With Clc1ccc(-c2nc(-c3ccccc3)c(-c3ccccc3)n2CCCCCCCCCCNc2c3c(nc4ccccc24)CCCC3)cc1 the IC50 (Cholinesterase) was “Not Active” and the IC50 (Acetylcholinesterase) was “Not Active”.

In the case of c1ccc(-c2nc(-c3ccccc3)n(CCCCCCCCn3c(-c4ccccc4)nc(-c4ccccc4)c3-c3ccccc3)c2-c2ccccc2)cc1, the IC50 (Cholinesterase) is reported as “Not Active” and the IC50 (Acetylcholinesterase; read-out: IC50) is reported as 0.0425 µM.

For Clc1ccc(-c2nc(-c3ccccc3)c(-c3ccccc3)n2CCCCCCCCCNc2c3c(nc4ccccc24)CCCC3)cc1, the IC50 (Cholinesterase) was “Not Active” and the IC50 (Acetylcholinesterase) was “Not Active”.

In the case of Clc1cccc(-c2nc(-c3ccccc3)c(-c3ccccc3)n2CCCCCCCNc2c3c(nc4ccccc24)CCCC3)c1, the IC50 (Cholinesterase) is reported as “Not Active” and the IC50 (Acetylcholinesterase) is reported as “Not Active”.

Work on Fc1ccc(-c2nc(-c3ccccc3)c(-c3ccccc3)n2CCCCCCCNc2c3c(nc4ccccc24)CCCC3)cc1 yielded a Ratio IC50 [1] of 1.7, an IC50 (Cholinesterase; read-out: IC50) of 0.0673 µM and an IC50 (Acetylcholinesterase; read-out: IC50) of 0.0385 µM.

With Clc1cccc(-c2nc(-c3ccccc3)c(-c3ccccc3)n2CCCCCCNc2c3c(nc4ccccc24)CCCC3)c1 the IC50 (Cholinesterase; read-out: IC50) was 0.0348 µM and the IC50 (Acetylcholinesterase) was “Not Active”.

In the case of c1ccc(-c2nc(-c3ccccc3)n(CCCCCCCCNc3c4c(nc5ccccc35)CCCC4)c2-c2ccccc2)cc1, the IC50 (Cholinesterase) is reported as “Not Active” and the IC50 (Acetylcholinesterase) is reported as “Not Active”.

For c1ccc(-c2nc(-c3ccccc3)n(CCCCCCCn3c(-c4ccccc4)nc(-c4ccccc4)c3-c3ccccc3)c2-c2ccccc2)cc1, the IC50 (Cholinesterase) was “Not Active” and the IC50 (Acetylcholinesterase) was “Not Active”.

In the case of N#Cc1ccc(-c2nc(-c3ccccc3)c(-c3ccccc3)n2CCCCCCCCNc2c3c(nc4ccccc24)CCCC3)cc1, the IC50 (Cholinesterase; read-out: IC50) is reported as 0.0305 µM and the IC50 (Acetylcholinesterase) is reported as “Not Active”.

With Fc1ccc(-c2nc(-c3ccccc3)c(-c3ccccc3)n2CCCCCCNc2c3c(nc4ccccc24)CCCC3)cc1 the IC50 (Cholinesterase; read-out: IC50) was 0.0553 µM and the IC50 (Acetylcholinesterase) was “Not Active”.

With c1ccc(-c2nc(-c3ccccc3)n(CCCCCCNc3c4c(nc5ccccc35)CCCC4)c2-c2ccccc2)cc1 the IC50 (Cholinesterase; read-out: IC50) was 0.058 µM and the IC50 (Acetylcholinesterase) was “Not Active”.

In the case of c1ccc(-c2nc(-c3ccccc3)n(CCCCCCCCCCn3c(-c4ccccc4)nc(-c4ccccc4)c3-c3ccccc3)c2-c2ccccc2)cc1, the IC50 (Cholinesterase) is reported as “Not Active” and the IC50 (Acetylcholinesterase) is reported as “Not Active”.

For c1ccc(-c2nc(-c3ccccc3)n(CCCCCCn3c(-c4ccccc4)nc(-c4ccccc4)c3-c3ccccc3)c2-c2ccccc2)cc1, the IC50 (Cholinesterase) was “Not Active” and the IC50 (Acetylcholinesterase) was “Not Active”.

With COc1ccc(-c2nc(-c3ccccc3)c(-c3ccccc3)n2CCCCCCNc2c3c(nc4ccccc24)CCCC3)cc1 the IC50 (Cholinesterase; read-out: IC50) was 0.036 µM and the IC50 (Acetylcholinesterase) was “Not Active”.

With Clc1cccc(-c2nc(-c3ccccc3)c(-c3ccccc3)n2CCCCCCCCNc2c3c(nc4ccccc24)CCCC3)c1 the IC50 (Cholinesterase) was “Not Active” and the IC50 (Acetylcholinesterase) was “Not Active”.

With Clc1ccc(-c2nc(-c3ccccc3)c(-c3ccccc3)n2CCCCCCCCNc2c3c(nc4ccccc24)CCCC3)cc1 the Ratio IC50 [1] was 18.5, the IC50 (Cholinesterase; read-out: IC50) was 0.109 µM and the IC50 (Acetylcholinesterase; read-out: IC50) was 0.00587 µM.

With COc1ccc(-c2nc(-c3ccccc3)c(-c3ccccc3)n2CCCCCCCCNc2c3c(nc4ccccc24)CCCC3)cc1 the Ratio IC50 [1] was 0.6, the IC50 (Cholinesterase; read-out: IC50) was 0.0823 µM and the IC50 (Acetylcholinesterase; read-out: IC50) was 0.126 µM.

With N#Cc1ccc(-c2nc(-c3ccccc3)c(-c3ccccc3)n2CCCCCCNc2c3c(nc4ccccc24)CCCC3)cc1 the IC50 (Cholinesterase; read-out: IC50) was 0.0296 µM and the IC50 (Acetylcholinesterase) was “Not Active”.

With O=[N+]([O-])c1ccc(-c2nc(-c3ccccc3)c(-c3ccccc3)n2CCCCCCCCNc2c3c(nc4ccccc24)CCCC3)cc1 the IC50 (Cholinesterase; read-out: IC50) was 0.12 µM and the IC50 (Acetylcholinesterase) was “Not Active”.

Clc1ccc(-c2nc(-c3ccccc3)c(-c3ccccc3)n2CCCCCCCNc2c3c(nc4ccccc24)CCCC3)cc1 gave a Ratio IC50 [1] of 0.6, an IC50 (Cholinesterase; read-out: IC50) of 0.0376 µM and an IC50 (Acetylcholinesterase; read-out: IC50) of 0.0598 µM.
